# Compounds with a hit are over-represented: about 4% of the library has one in this group of screens.
# SENP1 FRET inh = SENP1 (human) catalytic domain inhibition | Q9P0U3 | inhibition, % at 10 µM | 360,000 tested, 0.21% active | recombinant SENP1 catalytic domain, CyPet-SUMO1-YPet FRET cleavage;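 active = inhibition at least 30% at 10 µM, raw YFP signal under a set limit, fluorescence ratio 0.5 to 1.5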;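 note: 0% = enzyme with DMSO and 100% = no enzyme wells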
# Target sequence (Q9P0U3 419-644 limits assumed): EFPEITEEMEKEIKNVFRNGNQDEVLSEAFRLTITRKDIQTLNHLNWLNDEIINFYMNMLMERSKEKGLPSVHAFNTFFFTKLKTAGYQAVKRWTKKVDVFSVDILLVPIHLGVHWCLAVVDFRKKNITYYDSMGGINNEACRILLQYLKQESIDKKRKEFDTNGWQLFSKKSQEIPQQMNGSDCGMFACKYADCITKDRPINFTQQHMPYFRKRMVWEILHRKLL
#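 Controls: no-enzyme wells low, DMSO-plus-enzyme wells high control. Test system: human recombinant His6-tagged SENP1 catalytic domain enzyme. Reagent: SFCypet-SUMO1-SFYpet FRET protein substrate, 25 nM final. Doses: one dose per compound, 10 µM, 0.5% DMSO. Detection: FRET, CFP and YFP emission. Timing: 50 min reaction at room temperature.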
# FAS-TE inh = FAS thioesterase (human) inhibition | inhibition, % at 15 µM | recombinant FAS-TE, OMFH fluorogenic substrate, fluorescence endpoint | 360,000 tested, 0.67% active | P49327 | AID 602261;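 active = compounds whose normalised, plate-corrected inhibition of enzyme fluorescence in the single-dose primary screen is 50% or more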;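 note: 0% = DMSO with enzyme and 100% = substrate without enzyme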
# Arrestin-AP2 inh = blocks beta-arrestin peptide binding to AP2 adaptin; inhibition, % at 10 µM; AID 504490; 340,000 tested, 0.31% active; FITC-arrestin peptide / GST-AP2 beads, flow cytometry; AP2 beta2 appendage carries R879A mutation;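 active = inhibition above a set limit, near 3 SD of compounds lacking own fluorescence, cut at about 54% in these data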;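 note: plate controls were DMSO wells for no effect and 5 µM unlabelled arrestin peptide for full effect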
#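 system = GST-tagged AP2 beta2-adaptin appendage (R879A) on 4 µm glutathione beads | reagent = FITC-labelled arrestin peptide probe, 50 nM final | schedule = compound with beads 12 min RT, then probe 1 h RT | signal = HyperCyt-sampled flow cytometry, FL1 channel, ex 488/em 535 nm | read-out = percent response from loss of bead-bound FITC fluorescence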
# GRIN3A LBD mod = modulates the human NR3A ligand-binding domain; 340,000 tested, 2.5% active; Tm shift relative to glycine control, % at 25 µM; AID 1259313; NR3A LBD differential scanning fluorimetry, Tm shift; 0% = protein alone, 100% = glycine-bound protein;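 active = melting temperature shift of at least 10% of the positive control shift, at one fixed dose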
# Cardio protect = protects H9c2 cardiomyocytes from peroxide injury; 360,000 tested, 0.63% active; protection from H2O2 cell death, % at 20 µM; AID 588492; H2O2 injury protection, ATPLite, 2 h;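 active = compounds giving at least 50% protection of heart cells from peroxide-induced death in the single-dose screen, raw or plate-pattern-corrected value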;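 note: 0% = DMSO wells with peroxide and 100% = DMSO wells without peroxide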
# iPSC survival up = hiPSC single-cell survival enhancement; 360,000 tested, 0.044% active; ATPlite luminescence; 100% = ROCK inhibitor wells, 0% = DMSO; survival enhancement, % at 20 µM; in the data active = survival enhancement above about 18%;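 note: cells exposed to compounds for 16 hours before the ATP read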
# An asterisk follows results filed as active; / = not tested or not shown.
SMILES,SENP1 FRET inh,FAS-TE inh,Arrestin-AP2 inh,GRIN3A LBD mod,Cardio protect,iPSC survival up
C[C@@]12C(=O)N(c3ccc(Cl)cc3)C(=O)N1[C@@H]1c3ccccc3OC[C@@H]1[C@H]2c1ccccc1,0.7,32.3,-5.9,0.5,12.9,-1.1
O=C(N/C(=C/c1cccc(Br)c1)C(=O)N1CCCCC1)c1ccco1,0.9,1.0,/,/,8.1,0.4
COc1ccc(C(=O)NC(=S)NNC(=O)c2ccc3ccccc3n2)cc1,7.0,2.7,20.0,10.9*,24.2,0.3
C/C(=N\NC(=O)c1ccc(NS(=O)(=O)c2cccs2)cc1)c1ccc(C(C)(C)C)cc1,1.9,40.7,14.5,14.9*,-0.2,0.5
Cc1ccc(N2C(=O)N(CC(=O)Nc3cc(F)ccc3C)C(=O)C2C)cc1 (stereo not drawn),3.5,14.9,5.8,1.9,-1.1,-0.4
COc1ccc(Cl)cc1C(=O)NNC(=O)c1[nH]c(C)c(C(C)=O)c1C,2.3,5.8,3.3,15.4*,16.6,1.0
Cc1cn([C@H]2C[C@H](O)[C@@H](CNS(=O)(=O)N3CCCC3)O2)c(=O)[nH]c1=O,-0.3,-6.5,/,/,-6.8,-2.9
COc1ccc(C(=O)Nc2ccc(OCC(F)(F)C(F)F)c(C(F)(F)F)c2)cc1OC,0.7,26.5,-6.0,17.8*,7.1,4.6
Cc1ccc2nc(-c3ccc(SCC(=O)O)nc3)[nH]c2c1,-2.3,-12.0,28.5,1.0,-12.6,0.5
C=CCN(C(=O)CCC(=O)Nc1cc(C)on1)C(C(=O)NC(C)(C)C)c1cccc(OC)c1OC (stereo not drawn),-1.1,-4.4,-10.9,401.4*,-1.3,-1.1
CSc1ncnc2c1ncn2CCCNCCCc1ccccc1,-1.8,-9.5,/,/,-8.3,5.8
CCOc1ccccc1NC(=O)CC1(CC(=O)N2CCOCC2)CCCC1,-2.5,-9.2,-15.5,12.8*,-7.5,-0.5
CCN(CC)CCNC(=O)c1ccc2c(c1NCCO)C(=O)c1ccccc1C2=O,4.5,19.8,/,0.8,-13.1,-1.0
CC[C@]12C(=O)N(C)C[C@H]([C@@H]3C(=O)N(C)C(=O)[C@@H]31)N2C(=O)c1ccc(C)cc1,-3.4,-6.6,6.0,-1.2,2.9,-1.0
c1ccc(Sc2ncnc3c2oc2ccccc23)cc1,1.0,9.0,-4.1,33.8*,-13.0,-0.1
COc1ccccc1-c1cnn2c(NCc3ccccc3)cc(C)nc12,6.4,16.8,1.3,10.0*,-11.0,1.4
Cc1ccc(F)c(S(=O)(=O)NC(=O)C2(C)CCN2C(=O)CCC2CCCC2)c1 (stereo not drawn),-0.3,-6.5,/,/,0.4,-1.5
COc1ccc(NC(=O)Cn2nnc(C(=O)NCc3ccc(C)cc3)c2N)cc1Cl,-1.4,-8.0,-23.2,17.4*,-14.4,0.3
Cc1ccccc1Nc1nc2ccccc2s1,1.8,6.4,-2.4,5.4,-4.4,-1.6
Oc1c(Br)cc(Br)cc1/C=N/NC(=S)N[C@H]1CC2C=CC1C2 (stereo partly drawn),-33.6,36.1,-12.8,14.1*,34.3,0.1
CCOC(=O)COc1ccc(S(=O)(=O)Nc2ccc(C)cc2)cc1,1.0,2.5,4.0,-0.7,-15.9,0.6
Cc1[nH]n(-c2nc(-c3ccc(Cl)cc3)cs2)c(=O)c1N=Nc1ccc(O)cc1,20.5,12.4,5.8,18.6*,79.9*,-1.6
CC(=O)Nc1cc(-c2ccc(N(C)C)cc2)cn2c(-c3ccc(F)cc3)cnc12,38.4,1.8,/,/,-3.5,-2.0
Cc1cccc(N2C(=O)N3[C@H](c4ccc(Br)cc4)[C@@H]4C(=O)N(C(C)(C)C)C(=O)[C@@H]4[C@]3(C)C2=O)c1,3.1,12.6,-1.6,-5.7,0.3,2.4
CN(C)c1ccc(CNC(=O)/C=C/[C@H]2O[C@@H](n3ccc(=O)[nH]c3=O)[C@H](O)[C@@H]2O)cc1,-2.2,-8.6,/,/,7.4,4.3
SMILES,SENP1 FRET inh,FAS-TE inh,Arrestin-AP2 inh,GRIN3A LBD mod,Cardio protect,iPSC survival up
Cc1ccc(C(=O)/C=C/c2c[nH]c3ccccc23)cc1,-20.0,1.5,9.3,28.3*,-15.9,0.5
Cc1ccc(NC(=O)/C(C#N)=C/c2ccsc2)c(C)c1,2.9,-4.5,-2.0,11.5*,-4.6,2.7
CCOc1ccccc1NC(=O)C(=O)N/N=C/c1cc(Br)ccc1O,49.2,18.1,0.1,0.0,57.2*,-0.3
O=C(N/N=C/c1ccc(COc2ccc(Br)cc2)o1)c1ccc2c(c1)OCO2,0.9,17.2,-0.3,3.5,-0.1,-0.3
COc1cc(F)ccc1-c1csc(C(O)(c2ccccc2)C(F)(F)F)n1 (stereo not drawn),3.5,39.6,/,/,-18.5,-1.3
COc1ccc(/C=C2/SC(=S)N(CCCC(=O)Nc3cccc(O)c3)C2=O)cc1,-9.0,14.7,8.8,12.1*,-9.7,-0.5
Cn1c(C(=O)NCCCN2CCN(c3ccccc3F)CC2)cc2c(=O)[nH]c3ccccc3c21,0.8,1.1,-2.1,16.8*,20.0,-1.0
Cc1cccc(OCC(=O)NCC(=O)N/N=C/c2cc(Br)cc(Br)c2O)c1,-19.1,22.8,-23.8,17.1*,59.2*,0.9
CC1CCCC(C)N1C(=O)CN1C(=O)NC2(CCCCCC2)C1=O (stereo not drawn),0.7,-8.9,/,/,-3.5,0.7
Cc1cc(N2CCOCC2)c2c(N)c(Br)cc(C)c2n1,-4.5,-0.5,8.4,-0.9,51.6*,-3.4
CN(C)c1ccc(C(CN)c2c[nH]c3ccccc23)cc1 (stereo not drawn),6.2,-34.8,7.1,-0.6,-9.4,-0.2
Cc1ccc(-c2nn3c(C)nnc3s2)cc1NC(=O)CSc1ccc(Cl)cc1,-0.6,9.5,4.5,-8.4,8.7,-1.2
Cc1c(CC(=O)Nc2ccc(Cl)cc2)sc2ccc(Cl)cc12,2.3,9.3,33.6,28.2*,-20.5,0.2
Cc1ccc(NC(=O)/C=C/c2cccc(C(F)(F)F)c2)cc1,0.7,1.8,-5.9,24.6*,-4.1,-0.5
Cc1cc(C)cc(N(C(=O)CNS(=O)(=O)c2ccccc2)C(C(=O)NCc2ccccc2)c2ccc(C)o2)c1 (stereo not drawn),2.1,-2.6,16.4,2.7,12.9,2.8
O=C(Nc1ccc(S(=O)(=O)NCc2ccccc2)cc1)Nc1ccc2c(c1)OCO2,0.3,1.2,-3.0,35.8*,-9.8,-1.2
COC(=O)C1(C(=O)OC)c2cc3c(cc2CN(S(=O)(=O)c2ccc(C)cc2)C1CC(C)=O)OCO3 (stereo not drawn),-0.3,/,/,/,/,/
CCOC(=O)c1c(C)n(C)c2cc(Br)c(C(=O)OC)cc12,2.7,1.6,19.6,1.3,-15.5,1.8
COc1ccc(-c2oc3c(c2C#CC(C)(C)O)C(OC)CCC3)cc1 (stereo not drawn),-7.9,-3.4,/,/,/,-0.4
O=C(CSc1ccccc1)Nc1ccc(-c2nc3ccccc3[nH]2)cc1,1.5,-4.9,0.0,32.9*,-6.7,0.7
O=C(COC(=O)Cc1n[nH]c(=O)c2ccccc12)Nc1cccc(C(F)(F)F)c1,-0.2,-2.0,-21.4,-0.7,37.0,-0.8
COc1cccc(N2CCN(C(=O)CN3C(=O)NC(C)(c4ccc5ccccc5c4)C3=O)CC2)c1 (stereo not drawn),1.5,4.3,-6.5,19.5*,-11.9,-0.4
Cc1cc(C)c2cccc(N)c2n1,-0.5,4.0,14.3,0.5,-2.7,1.3
